Source: the M2OR odorant receptor database
Numbering of substitutions follows the chain as printed.

Key:
Settings in all cases: stereoisomer not certain
[1] = molecular target: T1, OR1D5 (Homo sapiens) (UniProt P58170)
T1 sequence (whole entry): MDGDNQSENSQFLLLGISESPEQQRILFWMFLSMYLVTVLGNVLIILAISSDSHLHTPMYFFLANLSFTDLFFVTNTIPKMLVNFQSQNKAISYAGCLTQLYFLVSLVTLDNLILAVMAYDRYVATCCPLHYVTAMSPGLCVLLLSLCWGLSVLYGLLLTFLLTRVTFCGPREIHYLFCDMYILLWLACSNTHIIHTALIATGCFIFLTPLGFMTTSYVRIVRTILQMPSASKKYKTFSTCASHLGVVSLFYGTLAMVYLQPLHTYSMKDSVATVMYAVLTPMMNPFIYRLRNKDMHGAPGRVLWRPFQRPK
Summary of the method: (§1)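 Each receptor–molecule pair is labelled responsive or non-responsive (inactive) according to whether the original authors judged the measured signal statistically different from baseline. The data were taken from the main text and supplementary material of published papers and checked for typos and inconsistencies. Assay methods differed by source, with transient luciferase assays in mammalian cell lines being common.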

[2] = molecular target: T2, OR1E1 (Homo sapiens) (UniProt P30953)
T2 sequence (whole entry): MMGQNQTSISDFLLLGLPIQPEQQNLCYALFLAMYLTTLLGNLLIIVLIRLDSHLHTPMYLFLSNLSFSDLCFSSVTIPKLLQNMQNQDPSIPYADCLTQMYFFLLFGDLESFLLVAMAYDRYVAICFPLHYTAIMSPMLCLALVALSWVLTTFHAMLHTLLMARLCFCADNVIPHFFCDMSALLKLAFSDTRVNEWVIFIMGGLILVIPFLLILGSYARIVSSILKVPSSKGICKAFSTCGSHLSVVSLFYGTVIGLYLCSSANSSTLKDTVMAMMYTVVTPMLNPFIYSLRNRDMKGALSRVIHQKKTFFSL
Summary of the method: as §1

[3] = molecular target: T3, OR1E2 (Homo sapiens) (UniProt P47887)
T3 sequence (whole entry): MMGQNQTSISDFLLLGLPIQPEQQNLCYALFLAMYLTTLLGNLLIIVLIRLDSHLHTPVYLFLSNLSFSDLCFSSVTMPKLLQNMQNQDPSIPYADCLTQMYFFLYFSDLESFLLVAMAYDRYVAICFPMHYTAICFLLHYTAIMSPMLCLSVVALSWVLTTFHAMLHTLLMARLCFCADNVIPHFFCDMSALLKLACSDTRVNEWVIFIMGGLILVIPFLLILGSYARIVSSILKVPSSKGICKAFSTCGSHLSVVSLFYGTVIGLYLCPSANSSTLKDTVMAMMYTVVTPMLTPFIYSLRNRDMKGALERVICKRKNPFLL
Summary of the method: as §1

[4] = tested on: T4, OR1E2
T4 sequence (whole entry): T3 sequence (whole entry) with C27R
Summary of the method: as §1

[5] = molecular target: T5, OR1F1 (Homo sapiens) (UniProt O43749)
T5 sequence (whole entry): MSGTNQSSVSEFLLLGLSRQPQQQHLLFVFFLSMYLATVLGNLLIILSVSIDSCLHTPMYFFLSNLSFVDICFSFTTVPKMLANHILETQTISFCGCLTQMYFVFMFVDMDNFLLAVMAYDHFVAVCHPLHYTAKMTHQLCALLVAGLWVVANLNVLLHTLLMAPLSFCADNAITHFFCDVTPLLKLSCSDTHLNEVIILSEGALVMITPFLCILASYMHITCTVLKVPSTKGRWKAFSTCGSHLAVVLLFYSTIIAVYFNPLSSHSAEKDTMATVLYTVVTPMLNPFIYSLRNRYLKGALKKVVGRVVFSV
Summary of the method: as §1

[6] = molecular target: T6, OR1F12P (Homo sapiens) (UniProt Q8NHA8)
T6 sequence (whole entry): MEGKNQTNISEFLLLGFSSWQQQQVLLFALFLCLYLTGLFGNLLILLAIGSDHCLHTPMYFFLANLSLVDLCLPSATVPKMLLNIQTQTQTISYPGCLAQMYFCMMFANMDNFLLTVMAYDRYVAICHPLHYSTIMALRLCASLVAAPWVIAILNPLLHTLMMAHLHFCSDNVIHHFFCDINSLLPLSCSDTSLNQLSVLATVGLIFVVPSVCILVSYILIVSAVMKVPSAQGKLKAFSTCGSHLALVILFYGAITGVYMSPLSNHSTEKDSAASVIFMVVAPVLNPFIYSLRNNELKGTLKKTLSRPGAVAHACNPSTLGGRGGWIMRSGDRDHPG
Summary of the method: as §1

[7] = tested on: T7, OR1F1
T7 sequence (whole entry): T5 sequence (whole entry) with F75S
Summary of the method: as §1

[8] = molecular target: T8, OR1G1 (Homo sapiens) (UniProt P47890)
T8 sequence (whole entry): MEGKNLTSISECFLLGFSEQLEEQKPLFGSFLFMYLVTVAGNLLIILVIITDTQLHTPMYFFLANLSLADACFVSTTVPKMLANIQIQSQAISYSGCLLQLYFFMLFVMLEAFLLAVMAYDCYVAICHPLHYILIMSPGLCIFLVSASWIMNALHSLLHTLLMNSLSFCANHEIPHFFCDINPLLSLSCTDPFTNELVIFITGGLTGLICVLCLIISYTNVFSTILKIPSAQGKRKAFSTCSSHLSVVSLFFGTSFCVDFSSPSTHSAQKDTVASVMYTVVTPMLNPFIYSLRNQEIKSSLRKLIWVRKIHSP
Summary of the method: as §1

[9] = molecular target: T9, OR1I1 (Homo sapiens) (UniProt O60431)
T9 sequence (whole entry): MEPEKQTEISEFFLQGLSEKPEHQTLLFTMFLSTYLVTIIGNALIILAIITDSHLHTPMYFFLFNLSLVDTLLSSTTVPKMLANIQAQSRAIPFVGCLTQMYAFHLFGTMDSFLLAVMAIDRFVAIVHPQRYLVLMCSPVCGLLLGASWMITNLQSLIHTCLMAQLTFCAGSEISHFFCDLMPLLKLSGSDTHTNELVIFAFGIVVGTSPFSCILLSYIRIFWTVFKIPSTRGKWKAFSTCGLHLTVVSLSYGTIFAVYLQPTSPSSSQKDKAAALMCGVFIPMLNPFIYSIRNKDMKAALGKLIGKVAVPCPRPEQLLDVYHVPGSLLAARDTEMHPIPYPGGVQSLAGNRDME
Summary of the method: as §1

[10] = molecular target: T10, OR1J1 (Homo sapiens) (UniProt Q8NGS3)
T10 sequence (whole entry): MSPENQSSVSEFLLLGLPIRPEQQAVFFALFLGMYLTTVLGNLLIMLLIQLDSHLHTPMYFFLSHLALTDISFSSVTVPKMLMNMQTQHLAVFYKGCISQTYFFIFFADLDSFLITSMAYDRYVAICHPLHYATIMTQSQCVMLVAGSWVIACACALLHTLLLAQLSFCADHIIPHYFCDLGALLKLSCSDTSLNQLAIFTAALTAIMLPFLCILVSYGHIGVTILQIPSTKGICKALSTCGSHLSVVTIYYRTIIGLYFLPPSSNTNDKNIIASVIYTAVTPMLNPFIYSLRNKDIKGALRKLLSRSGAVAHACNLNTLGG
Summary of the method: as §1

[11] = molecular target: T11, OR1J2 (Homo sapiens) (UniProt Q8NGS2)
T11 sequence (whole entry): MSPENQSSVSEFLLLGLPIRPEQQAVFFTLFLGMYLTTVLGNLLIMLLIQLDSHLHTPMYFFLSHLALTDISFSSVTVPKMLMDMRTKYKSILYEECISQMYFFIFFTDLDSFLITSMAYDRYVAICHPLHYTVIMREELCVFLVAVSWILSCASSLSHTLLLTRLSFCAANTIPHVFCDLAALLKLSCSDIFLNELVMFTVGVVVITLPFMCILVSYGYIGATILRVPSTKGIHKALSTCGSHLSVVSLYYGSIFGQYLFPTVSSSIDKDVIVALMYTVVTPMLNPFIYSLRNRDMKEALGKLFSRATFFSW
Summary of the method: as §1

[12] = molecular target: T12, OR1J4 (Homo sapiens) (UniProt Q8NGS1)
T12 sequence (whole entry): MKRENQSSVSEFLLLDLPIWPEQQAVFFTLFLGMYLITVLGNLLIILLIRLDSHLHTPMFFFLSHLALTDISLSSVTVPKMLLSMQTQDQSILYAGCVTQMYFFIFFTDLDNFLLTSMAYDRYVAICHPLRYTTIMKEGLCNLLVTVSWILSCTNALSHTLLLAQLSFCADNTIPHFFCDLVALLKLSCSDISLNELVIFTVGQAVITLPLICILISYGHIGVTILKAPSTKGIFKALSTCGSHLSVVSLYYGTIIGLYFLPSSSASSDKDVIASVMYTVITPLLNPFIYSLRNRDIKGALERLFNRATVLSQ
Summary of the method: as §1

[13] = molecular target: T13, OR1K1 (Homo sapiens) (UniProt Q8NGR3)
T13 sequence (whole entry): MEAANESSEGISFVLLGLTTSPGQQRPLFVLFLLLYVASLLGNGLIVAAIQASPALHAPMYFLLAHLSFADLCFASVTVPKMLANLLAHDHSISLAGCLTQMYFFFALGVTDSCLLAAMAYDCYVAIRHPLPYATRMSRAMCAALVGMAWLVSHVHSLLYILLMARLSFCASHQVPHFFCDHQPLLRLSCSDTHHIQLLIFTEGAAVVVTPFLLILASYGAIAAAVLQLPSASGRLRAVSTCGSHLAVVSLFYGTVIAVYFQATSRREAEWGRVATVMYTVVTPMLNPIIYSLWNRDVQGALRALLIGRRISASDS
Summary of the method: as §1

[14] = molecular target: T14, OR1L1 (Homo sapiens) (UniProt Q8NH94)
T14 sequence (whole entry): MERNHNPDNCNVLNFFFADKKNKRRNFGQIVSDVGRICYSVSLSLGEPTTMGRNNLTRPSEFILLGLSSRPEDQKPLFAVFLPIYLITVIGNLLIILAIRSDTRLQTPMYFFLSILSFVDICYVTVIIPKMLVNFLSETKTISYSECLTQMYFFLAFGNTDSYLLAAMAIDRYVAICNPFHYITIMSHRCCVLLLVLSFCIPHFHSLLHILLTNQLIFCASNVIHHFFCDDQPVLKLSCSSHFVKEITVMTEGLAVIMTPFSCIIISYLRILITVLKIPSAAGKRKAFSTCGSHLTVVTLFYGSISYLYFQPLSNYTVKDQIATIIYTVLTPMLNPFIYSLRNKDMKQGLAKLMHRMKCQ
Summary of the method: as §1

[15] = tested on: T15, OR1L1
T15 sequence (whole entry): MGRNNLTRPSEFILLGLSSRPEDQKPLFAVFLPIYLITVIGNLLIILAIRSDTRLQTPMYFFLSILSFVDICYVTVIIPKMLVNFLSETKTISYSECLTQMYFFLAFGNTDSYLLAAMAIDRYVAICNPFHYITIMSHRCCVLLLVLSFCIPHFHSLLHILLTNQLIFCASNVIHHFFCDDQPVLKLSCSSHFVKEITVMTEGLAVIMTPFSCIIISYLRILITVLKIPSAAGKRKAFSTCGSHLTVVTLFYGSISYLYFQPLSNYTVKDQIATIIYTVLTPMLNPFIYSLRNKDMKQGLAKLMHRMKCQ
Summary of the method: as §1
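Note: active if original authors judged signal statistically different from baseline.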

SMILES	odorant receptor agonist call [1]	odorant receptor agonist call [2]	odorant receptor agonist call [3]	odorant receptor agonist call [4]	odorant receptor agonist call [5]	odorant receptor agonist call [6]	odorant receptor agonist call [7]	odorant receptor agonist call [8]	odorant receptor agonist call [9]	odorant receptor agonist call [10]	odorant receptor agonist call [11]	odorant receptor agonist call [12]	odorant receptor agonist call [13]	odorant receptor agonist call [14]	odorant receptor agonist call [15]
CCCCCCC=CCCC=O	inactive	inactive	inactive	inactive	inactive	inactive	inactive	inactive	inactive	inactive	inactive	inactive	inactive	inactive	–
O=CN1CCCCC1	–	–	–	–	–	–	inactive	–	–	–	–	–	–	–	–
CCCCCC=O	–	–	–	–	–	–	–	active	–	–	–	–	–	–	–
CC1=NC(C)C(C)S1 (stereo not given)	inactive	inactive	inactive	inactive	inactive	inactive	inactive	inactive	inactive	inactive	inactive	inactive	inactive	–	inactive
